Assay outcomes deposited in PubChem by The Scripps Research Institute Molecular Screening Center.
Hits are enriched below; roughly 2.1% of the tested compounds scored in any of these assays.
VIM-2 inhibitor – inhibitors of Pseudomonas aeruginosa VIM-2 metallo-beta-lactamase; purified VIM-2, nitrocefin hydrolysis, epi-absorbance fluorescence; 0.89% of 290,000 active; inhibition, % at 5.6 µM;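 active means inhibition above the mean of all tested compounds plus 3 SD, cutoff set per screening run, cut at about 7.5% in these data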;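 further: red hydrolysis product quenches plate fluorescence so inhibitors raise well fluorescence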
PKA-R1A activ – activators of PKA-R1A complex. PKA-R1A dissociation, Cy5-IP20 fluorescence polarization; scaled: DMSO 0%, 113 µM cGMP 100%. P00514+P68181. 0.083% of 340,000 active. activation, % at 11.4 µM;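 active means percent activation above the mean of all tested compounds plus 3 SD, cut at about 19% in these data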;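 further: higher means more PKAc released from R1A so a rise in polarization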
IMP-1 inh – blocks Pseudomonas aeruginosa IMP-1 metallo-beta-lactamase. purified IMP-1, nitrocefin hydrolysis, epi-absorbance fluorescence. inhibition, % at 5.6 µM. 0.45% of 290,000 active. AID 1556;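 active means inhibition above the mean plus 3 SD of all compounds in the same screening run, cut at about 4.5% in these data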
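System: Purified recombinant IMP-1 metallo-beta-lactamase enzyme | Measured by: Fluorescence quenching readout, ex 480/em 530 nm | Replication: Singlicate | Incubation: 15 min preincubation plus 25 min reaction at 25 °C | Evaluation: Percent inhibition from optical density relative to buffer-blank wells | Benchmarks: DMSO with and without IMP-1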
bovine MsrA act – activates bovine MsrA enzyme. purified bovine MsrA, absorbance read-out. activation, % at 10.6 µM. 0.3% of 360,000 active. AID 602163; in the data active means activation above about 7.5%
MsrA inh – bovine MsrA inhibition. purified bovine MsrA, absorbance read-out. 0.75% of 360,000 active. inhibition, % at 15.5 µM. AID 651718; in the data active means inhibition above about 4.5%
PKA-R2B activ – PKA-R2B complex activation; P22694+P31323; PKA-R2B holoenzyme dissociation, Cy5-IP20 fluorescence polarization; R2B truncated from residue 108, S112A mutant; 0% DMSO only, 100% 113 µM cGMP; activation, % at 11.4 µM; 0.079% of 340,000 active;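 active means activation above a cutoff set at the mean over all compounds plus 3 SD, cut at about 18% in these data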;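 further: higher means more holoenzyme dissociation and a rise in polarization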
Target sequence (P31323 whole entry, looked up, other chains not shown, the tested form may be a part): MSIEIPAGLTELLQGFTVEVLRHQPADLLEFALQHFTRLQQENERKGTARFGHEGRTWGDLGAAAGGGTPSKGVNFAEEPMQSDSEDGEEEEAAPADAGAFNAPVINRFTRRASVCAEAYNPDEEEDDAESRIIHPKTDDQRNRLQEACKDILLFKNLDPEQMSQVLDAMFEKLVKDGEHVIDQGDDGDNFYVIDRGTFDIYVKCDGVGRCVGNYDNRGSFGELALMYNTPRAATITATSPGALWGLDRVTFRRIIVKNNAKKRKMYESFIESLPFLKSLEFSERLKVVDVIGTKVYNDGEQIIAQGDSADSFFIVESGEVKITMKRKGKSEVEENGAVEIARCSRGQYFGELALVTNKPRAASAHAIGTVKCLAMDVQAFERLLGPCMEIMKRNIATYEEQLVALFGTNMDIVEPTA
VIM-2 confirm – VIM-2 inhibition, confirmation assay; 73% of 200 active; AID 1860; inhibition, % at 5.6 µM; purified VIM-2 enzyme, nitrocefin absorbance; shares compounds with IMP-1 inh; in the data active means inhibition above about 8%
TEM-1 inh 2 – blocks E. coli TEM-1 beta-lactamase, VIM-2 IMP-1 counter-screen | nitrocefin absorbance inhibition | 50% of 200 active | inhibition, % at 5.6 µM | shares compounds with IMP-1 inh; in the data active means inhibition above about 0.66%
IMP-1 inh conf – confirmation of P. aeruginosa IMP-1 metallo-beta-lactamase inhibitors | shares compounds with IMP-1 inh | inhibition, % at 5.6 µM | 60% of 200 active | purified IMP-1 enzyme, absorbance substrate hydrolysis; in the data active means inhibition above about 4.9%
Hits are given with their value.

How did NS(=O)(=O)c1ccc(NC(=O)c2cccc(N3C(=O)c4ccccc4C3=O)c2)cc1 do in these assays?
VIM-2 inhibitor: 9.6; PKA-R1A activ: inactive; IMP-1 inh: 25; bovine MsrA act: inactive; MsrA inh: inactive; PKA-R2B activ: inactive; VIM-2 confirm: inactive; TEM-1 inh 2: inactive; IMP-1 inh conf: 17

How did Cc1[nH]c2ccccc2c1/C=C/c1cc[n+](C)cc1 do in these assays?
VIM-2 inhibitor: 10; PKA-R1A activ: inactive; IMP-1 inh: 9.0; bovine MsrA act: inactive; MsrA inh: inactive; PKA-R2B activ: inactive; VIM-2 confirm: 17; TEM-1 inh 2: inactive; IMP-1 inh conf: inactive

How did Cn1ccnc1SCC(=O)n1c2c(c3ccccc31)CCCC2 do in these assays?
VIM-2 inhibitor: 29; PKA-R1A activ: inactive; IMP-1 inh: 5.7; bovine MsrA act: inactive; MsrA inh: inactive; PKA-R2B activ: inactive; VIM-2 confirm: 8.5; TEM-1 inh 2: inactive; IMP-1 inh conf: inactive

What do the screens show for `C=CCOc1ccc(C2C(C(=O)c3cccs3)=C(O)C(=O)N2c2nnc(C)s2)cc1` (stereo unspecified)?
VIM-2 inhibitor: 18; PKA-R1A activ: inactive; IMP-1 inh: 13; bovine MsrA act: inactive; MsrA inh: inactive; PKA-R2B activ: inactive; VIM-2 confirm: inactive; TEM-1 inh 2: 2.6; IMP-1 inh conf: inactive

How did Cc1cc(=O)oc2cc(OCC(=O)NC3CC(C)(C)NC(C)(C)C3)c(Cl)cc12 do in these assays?
VIM-2 inhibitor: inactive; PKA-R1A activ: inactive; IMP-1 inh: inactive; bovine MsrA act: inactive; MsrA inh: inactive; PKA-R2B activ: inactive

How did Cc1c(OCC(=O)NCc2ccccn2)ccc2c(-c3ccccc3)cc(=O)oc12 do in these assays?
VIM-2 inhibitor: inactive; PKA-R1A activ: inactive; IMP-1 inh: inactive; bovine MsrA act: inactive; MsrA inh: inactive; PKA-R2B activ: inactive

What do the screens show for `CCC(CC)=NNc1ccc([N+](=O)[O-])cc1[N+](=O)[O-]`?
VIM-2 inhibitor: inactive; PKA-R1A activ: inactive; IMP-1 inh: inactive; bovine MsrA act: inactive; MsrA inh: inactive; PKA-R2B activ: inactive

Results for Nc1c(C(=O)N/N=C/c2cccnc2)oc2nc(-c3ccco3)cc(-c3ccco3)c12 ?
VIM-2 inhibitor: inactive; IMP-1 inh: inactive; bovine MsrA act: inactive; MsrA inh: inactive

How did O=C1COc2ccc(C(=O)COC(=O)/C=C/c3ccc(Br)o3)cc2N1 do in these assays?
PKA-R1A activ: inactive; bovine MsrA act: inactive; MsrA inh: inactive; PKA-R2B activ: inactive

Results for N#CC(C#N)=C1C=C2C=C(N3CCCCC3)CCC2CC1 (stereo unspecified) ?
VIM-2 inhibitor: 48; IMP-1 inh: 58; VIM-2 confirm: 62; TEM-1 inh 2: 87; IMP-1 inh conf: 58

How did C=C(C)Cn1c2ccc(NC(=O)CCc3cccnc3)cc2c(=O)n1C do in these assays?
bovine MsrA act: inactive; MsrA inh: inactive

How did Cc1nc(-c2ccccc2)nc2[nH]ccc(=O)c12 do in these assays?
VIM-2 inhibitor: inactive; PKA-R1A activ: inactive; IMP-1 inh: inactive; bovine MsrA act: inactive; MsrA inh: inactive; PKA-R2B activ: inactive

What do the screens show for `O=C(Nc1ccc(C(=O)O)cc1)/C(=C\c1ccco1)NC(=O)c1ccccc1`?
VIM-2 inhibitor: inactive; PKA-R1A activ: inactive; IMP-1 inh: inactive; bovine MsrA act: inactive; MsrA inh: inactive; PKA-R2B activ: inactive
